Drawing on ChEMBL document CHEMBL2346561, “Development of 2'-substituted (2S,1'R,2'S)-2-(carboxycyclopropyl)glycine analogues as potent N-methyl-d-aspartic acid receptor agonists” (J Med Chem, 2013), this text covers Ratio, EC50 and Ki for seven compounds.

SMILES strings stand for the structures. pEC50, pKi: −log10 of the molar value.

Assay [1] has as its target Ionotropic glutamate receptor NMDA 1/2D (Rattus norvegicus) (UniProt P35439+Q62645). Nature of the assay: Ratio of compound Imax to glutamate Imax for rat recombinant wild type GluN1/GluN2D receptor. It is filed as protein-complex assay.
The target of assay [2] is Glutamate NMDA receptor; Grin1/Grin2c (Rattus norvegicus) (UniProt P35439+Q00961). Nature of the assay: Ratio of compound Imax to glutamate Imax for rat recombinant wild type GluN1/GluN2C receptor. It is filed as protein-complex assay.
Assay [3] addresses Glutamate NMDA receptor; Grin1/Grin2b (Rattus norvegicus) (UniProt P35439+Q00960). Nature of the assay: Ratio of compound Imax to glutamate Imax for rat recombinant wild type GluN1/GluN2B receptor. It is filed as protein-complex assay.
The target of assay [4] is Ionotropic glutamate receptor NMDA 1/2D (Rattus norvegicus, UniProt P35439+Q62645). In words: Agonist activity at rat recombinant wild type GluN1/GluN2D receptor expressed in Xenopus laevis oocytes by two electrode voltage clamp technique. It is filed as cell-based, Oocyte. The method in brief: (§1)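 cRNA-injected Xenopus oocytes co-expressing GluN1 with GluN2A, 2B, 2C or 2D; two-electrode voltage clamp at −60 to −40 mV; perfusion with extracellular solution (mM: 90 NaCl, 0.5 BaCl₂, 1 KCl, 0.01 EDTA, 10 HEPES, pH 7.4) always containing 50 μM glycine. Concentration–response data per oocyte fitted to Hill equation; mean logEC₅₀ and nH ± SEM across oocytes.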

Assay [5] addresses Glutamate NMDA receptor; Grin1/Grin2c (Rattus norvegicus, UniProt P35439+Q00961). Nature of the assay: Agonist activity at rat recombinant wild type GluN1/GluN2C receptor expressed in Xenopus laevis oocytes by two electrode voltage clamp technique. It is filed as cell-based, Oocyte. In short, it runs like this:
as §1
A general note: Two-electrode voltage clamp holds a large cell at a set potential and records current.

In assay [6] the target is Glutamate NMDA receptor; Grin1/Grin2a (Rattus norvegicus, UniProt P35439+Q00959). Nature of the assay: Agonist activity at rat recombinant wild type GluN1/GluN2A receptor expressed in Xenopus laevis oocytes by two electrode voltage clamp technique. It is filed as cell-based, Oocyte. Conditions: for pEC50: read-out: EC50; call rule not given here. In short, it runs like this: as §1
For assay [7], the target named is Glutamate NMDA receptor; Grin1/Grin2b (Rattus norvegicus, UniProt P35439+Q00960). Nature of the assay: Agonist activity at rat recombinant wild type GluN1/GluN2B receptor expressed in Xenopus laevis oocytes by two electrode voltage clamp technique. It is filed as cell-based, Oocyte. The method in brief: as §1
Assay [8] has as its target Glutamate NMDA receptor. In words: Displacement of [3H]CGP39653 from NMDA receptor in rat cortical synaptosomes. It is filed as subcellular, Brain. In short, it runs like this: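 Rat cortical synaptosome membranes; 2 nM [³H]CGP 39653 (Kd = 6 nM) as radioligand for native NMDA receptors; Ki derived from displacement via Cheng-Prusoff relationship.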
Background: Displacement assays read how much labelled ligand stays bound in the presence of the test substance.

The nature of assay [9]: Displacement of [3H]KA from KA receptor in rat cortical synaptosomes. It is filed as subcellular, Brain.
A short description of assay [10]: Displacement of [3H]AMPA from AMPA receptor in rat cortical synaptosomes. It is filed as subcellular, Brain.
Assay [11] deals with Glutamate NMDA receptor; Grin1/Grin2a (Rattus norvegicus) (UniProt P35439+Q00959). In words: Ratio of compound Imax to glutamate Imax for rat recombinant wild type GluN1/GluN2A receptor. It is filed as protein-complex assay.

As to `CCCc1cnn(O)c1[C@@H](N)C(=O)O`, the Ratio was found to be 0.37 in assay [1], 0.22 in assay [2] and 0.06 in assay [3]. For the same compound, the pEC50 (as a rule, the EC50 on a negative log10 scale, so that one unit is a factor of ten) was 3.82 in [4], 3.37 in assay [5] and 3.98 in [7]. Also, in assay [6] (oocyte), the EC50 result is given as “Not Active”. The pKi (commonly −log10 of the Ki, conventionally taken in molar units) in assay [8] is 4.85; in [9], < 4.00; in assay [10] it was < 4.00.
Take `CCC[C@]1(C(=O)O)C[C@H]1[C@H](N)C(=O)O`: the Ratio in assay [1] worked out at 0.89; in assay [2], 0.7; in [3], 1.05; in assay [11] it was 0.67. Also, the pEC50 in assay [4] is 5.18; in assay [5] it was 4.52; in [6], 4.33; in assay [7], 4.80. In addition, the pKi is 5.92 in [8], 4.68 in assay [9] and < 4.00 in [10].
Turning to `C[C@]1(C(=O)O)C[C@H]1[C@H](N)C(=O)O`, the Ratio in assay [1] turned out to be 0.83; in assay [2] it was 0.81; in assay [3], 1.14; in assay [11], 0.94. Besides, the pEC50 in assay [4] was 7.59; in assay [5], 6.91; in assay [6] it was 6.56; in assay [7], 7.35. The pKi is 8.10 in [8], 6.96 in assay [9] and 4.54 in assay [10].
For the compound `NC(C(=O)O)c1ccnn1O` (racemic), the Ratio in assay [2] stood at 0.52; in assay [3] it was 0.58; in assay [11] it was 0.45. Further, the negative logarithm of the Ki (pKi) in assay [9] and in assay [10] was < 4.00 in each case.
On to `CC[C@]1(C(=O)O)C[C@H]1[C@H](N)C(=O)O`, for which the Ratio in assay [1] was determined as 0.91; in assay [2], 0.81; in [3], 1.02; in assay [11], 0.83. Further, the pEC50 in assay [4] was 7.10; in assay [5] it was 6.27; in assay [6], 5.93; in [7] it was 6.57. Further, the pKi in assay [8] is 7.21; in assay [9], 6.21; in assay [10], < 4.00.
As to `CCCC[C@]1(C(=O)O)C[C@H]1[C@H](N)C(=O)O`, the Ratio in assay [1] came out at 0.94; in assay [2], 0.85; in [3], 1.07; in assay [11] it was 0.65. For the same compound, the pEC50 in assay [4] was 5.48; in assay [5], 4.80; in assay [6] it was 4.54; in assay [7] it was 4.99. In addition, the pKi is 5.89 in assay [8], < 4.00 in assay [9] and < 4.00 in assay [10].
Turning to `N[C@H](C(=O)O)[C@@H]1C[C@@H]1C(=O)O`, the Ratio in assay [1] is 1.11; in assay [2] it was 0.9; in assay [3], 1.23; in [11] it was 0.99. Besides, the pEC50 in [4] is 7.44; in [5] it was 6.96; in assay [6] it was 6.58; in assay [7] it was 7.08. Besides, the pKi is 8.19 in [8], 6.51 in assay [9] and 5.96 in assay [10].
